An excerpt weighted towards active compounds, which were near 5.2% of everything screened.
ALR H2O2 inh = human ALR oxidase inhibition via reduced H2O2. P55789. purified ALR, DTT oxidation, H2O2 HRP-luminol luminescence. inhibition, % (no concentration beside the values). 290,000 tested, 3.8% active. AID 485317;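 active = mean replicate inhibition above about 79%, with every replicate also reaching it, limit read from the data; inconclusive = only one of the two criteria met; inactive = mean below limit and not every replicate reaching it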
Target sequence (P55789 whole entry, looked up): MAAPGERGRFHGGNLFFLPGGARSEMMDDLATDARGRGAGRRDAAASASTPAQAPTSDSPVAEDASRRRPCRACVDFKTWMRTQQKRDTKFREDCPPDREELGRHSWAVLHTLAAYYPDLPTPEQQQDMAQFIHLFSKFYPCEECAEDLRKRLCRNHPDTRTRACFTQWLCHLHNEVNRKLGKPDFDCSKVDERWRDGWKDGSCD
ZTA DNA inh = ZTA (EBV) inhibition in EBNA-1 counter-screen; inhibition, % at 11 µM; 320,000 tested, 0.15% active; ZTA-DNA binding, fluorescence polarization; P03206; in the data active = inhibition above about 33%
Target sequence (P03206 whole entry, looked up): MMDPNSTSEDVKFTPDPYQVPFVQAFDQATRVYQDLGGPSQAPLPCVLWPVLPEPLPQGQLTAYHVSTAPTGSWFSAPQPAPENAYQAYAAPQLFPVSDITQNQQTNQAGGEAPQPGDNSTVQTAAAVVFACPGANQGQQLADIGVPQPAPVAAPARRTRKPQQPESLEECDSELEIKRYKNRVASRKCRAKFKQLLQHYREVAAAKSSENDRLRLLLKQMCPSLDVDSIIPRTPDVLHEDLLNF
NS3 helicase inh = inhibitors of Hepatitis C virus NS3 helicase; NS3 helicase DNA unwinding, Cy5 molecular beacon fluorescence; inhibition, % at 10.9 µM; 290,000 tested, 0.56% active;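 active = inhibition above the mean of all tested compounds plus 3 SD, set per campaign, cut at about 35% in these data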;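 note: 0% = DMSO wells and 100% = thioflavine S control wells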
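Test system: hepatitis C virus NS3 helicase domain fragment enzyme. Also added: annealed dual-labelled DNA beacon duplex, ATP-started. Timing: 60 min unwinding reaction at 25 °C after ATP addition. Technique: Cy5 fluorescence. Measure: % inhibition of unwinding.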
core dimer inh = blocks dimerization of HCV core protein; TR-FRET GST/Flag-core106 dimerization, 1536-well; inhibition, % at 5 µM; 300,000 tested, 0.33% active; AID 1899;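 active = inhibition above the mean of all tested compounds plus 3 SD, set per screening campaign, cut at about 45% in these data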
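Material: Tagged HCV core106 pair (GST and Flag) | Amount: GST-core106 13.5 nM, Flag-core106 17 nM | Medium: KF-containing HEPES buffer, pH 7.45, DTT, CHAPS, BSA | Reagent: Eu donor and XL665 acceptor anti-tag antibodies | Schedule: 4 h at 22.5 °C | Technique: Time-resolved FRET, ex 340 nm, em 617 and 671 nm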
PfM18AAP inh = blocks P. falciparum M18 aspartyl aminopeptidase | recombinant PfM18AAP, H-Glu-NHMec fluorogenic cleavage | inhibition, % at 7.35 µM | 290,000 tested, 1.2% active;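 active = inhibition above the campaign mean inhibition over all tested compounds plus 3 SD, cut at about 28% in these data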;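 note: 0% = plate median of test compound wells and 100% = 2 mM ZnCl2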
EBNA-1 inhibitor = blocks EBNA-1 binding to DNA; 300,000 tested, 0.34% active; EBNA-1 DNA binding, fluorescence polarization; AID 1950; inhibition, % at 14.8 µM; in the data active = inhibition above about 28%
An asterisk follows results filed as active; ? = inconclusive; . = not tested or not shown.

SMILES | ALR H2O2 inh | ZTA DNA inh | NS3 helicase inh | core dimer inh | PfM18AAP inh | EBNA-1 inhibitor
O=C1C=C(O)c2c(O)cc(O)c(O)c2C1=O | 98* | 12 | . | -56 | . | 7
COC(=O)CSc1nc(N2CCOCC2)c2c(c1C#N)CC(C)(C)N(C)C2 | 95* | 11 | 7 | -2 | 4 | -6
COc1cc(-c2n[nH]c(=S)n2/N=C/c2cccn2C)cc(OC)c1OC | 97* | 10 | 11 | 10 | 19 | 5
O=C(Nc1cccc(NC(=O)c2ccco2)c1)c1cccc(Br)c1 | . | 10 | -4 | 3 | 2 | -7
Nc1ccc(Sc2cnn(-c3ccccc3)c(=O)c2Cl)cc1 | 92* | 7 | -3 | -4 | 1 | -2
CCn1c(=O)n(CC)c2cc(N3CCCC3)c(NC(=O)c3cccc(C)c3)cc21 | ? | -4 | 5 | -15 | 27 | 3
O=C(Cn1cnc2ccccc21)OCC(=O)N1CCCCC1 | -5 | . | . | . | . | .
COc1ccccc1C(=O)NNC(=O)c1ccc(Br)o1 | 8 | 3 | 1 | -3 | -3 | -3
CN1CCc2c(sc3c2C(=O)NC(c2ccco2)N3)C1 (stereo not drawn) | 0 | 17 | -8 | -14 | 4 | 9
CCN(CC(=O)Nc1c(F)cccc1F)C(=O)c1ccc(OCc2c(C)noc2C)cc1 | 4 | -2 | . | . | . | .
COc1ccc(-n2c(C)cc(C(=O)CSc3ccc(NC(C)=O)cc3)c2C)cc1 | 97* | 5 | -15 | 9 | 2 | 9
Oc1ccc(Br)cc1/C=N/n1c(COc2ccccc2)n[nH]c1=S | 62 | . | 20 | . | 17 | .
COC(=O)c1ccc2nc(-c3cccc(N)c3)cn2c1 | 99* | 1 | 12 | 2 | -13 | 11
CC(C)c1csc(CN2CCC(CO)(Cc3cccc(F)c3)CC2)n1 | -1 | -5 | -13 | 0 | 3 | 3
CC(C)[C@H](NC(=O)C1CC(=O)N(c2ccc(F)cc2)C1)C(=O)N1CCCCC1 (stereo partly drawn) | -2 | -1 | 1 | -8 | 0 | -21
CCN(CC)c1ccc(NC(=O)CNCc2ccccc2Cl)c(C)c1 | 99* | -9 | -3 | -7 | -1 | -2
CCCn1c2ccc(C)cc2c2n[nH]c(=S)nc21 | 4 | -4 | 2 | 0 | 13 | 7
O=C1N/C(=C/c2ccc(N3CCCC3)cc2)C(=O)N1c1ccccc1 | 1 | -14 | -6 | 17 | -10 | -17
O=C(C1CCN(S(=O)(=O)c2cccc3cccnc23)CC1)N1CCCCC1 | -3 | 5 | 9 | 3 | -6 | -4
Cc1cccc(NC(=O)CSc2nccn2C)c1 | 100* | -10 | 2 | 2 | 0 | -6
COc1ccc(NC(=O)CSCc2ccc(C#N)cc2)c(OC)c1 | 98* | 3 | 1 | 4 | 5 | -2
CCNC(=O)COC(=O)CCC(=O)c1ccc(F)cc1 | -1 | 1 | -3 | -1 | 3 | 4
COc1ccc(/C(C)=N/Nc2ccc(C(=O)O)cc2)c(OC)c1 | 45 | 2 | -6 | -15 | 29* | 6
Cc1ccc(S(=O)(=O)NNC(=O)C(=O)NNc2ccccn2)cc1 | 95* | -7 | 3 | -5 | 6 | -5
COc1ccc(/C=N/NC(=O)CCOc2ccccc2C)cc1OC | 43 | -3 | -7 | 6 | 2 | -12
SMILES | ALR H2O2 inh | ZTA DNA inh | NS3 helicase inh | core dimer inh | PfM18AAP inh | EBNA-1 inhibitor
Cc1ccc2cc(C#N)c(NCc3ccccc3)nc2c1 | 0 | 8 | 11 | 48* | 8 | 13
CCn1c(N)c(C(N)=O)sc1=S | 98* | -14 | 0 | -25 | 9 | 13
Clc1c(-c2ccccc2)nnn1-c1ccccc1 | -13 | 3 | -2 | 0 | -6 | 5
Nc1ccc(O)c2c1C(=O)c1ccccc1C2=O | -12 | 37* | 17 | 3 | 0 | 13
Cn1c(=O)c2c(nc(Br)n2CCCc2ccccc2)n(C)c1=O | 1 | 0 | 1 | 4 | -18 | -2
CCOC(=O)CNC(=O)Cn1cnc2c(oc3ccccc32)c1=O | . | 10 | 2 | -8 | 0 | -18
O=c1cc(O)nc(SCc2ccccc2)n1-c1ccc(Cl)cc1 | 98* | 5 | 32 | -1 | 4 | 2
O=C(Nc1ccc(O)cc1)/C(=C\c1cccs1)NC(=O)c1ccccc1 | 100* | 1 | 2 | -5 | 6 | -17
Cc1cc(NS(=O)(=O)c2ccc(NC(=O)c3cnc(Cl)c(Cl)c3)cc2)nc(C)n1 | 99* | -2 | . | . | . | .
CCCCOC(=O)Sc1nc2ccccc2o1 | 93* | 0 | 3 | 0 | 0 | 0
COc1ccc(CC(=O)OC(C)C(=O)NCc2ccc3c(c2)OCO3)cc1OC (stereo not drawn) | -2 | 2 | . | 2 | . | -11
CC1Cc2nc(SCC(=O)N3CCOCC3)n(-c3ccccc3)c(=O)c2S1 (stereo not drawn) | 99* | -12 | -1 | -9 | 3 | -11
Cc1nnc(SCc2nc3sc4c(c3c(=O)[nH]2)CCCC4)[nH]c1=O | 98* | 9 | 15 | 6 | -5 | 7
COc1ccc2[nH]cc(CCNS(=O)(=O)c3ccccc3)c2c1 | 95* | -6 | -6 | 2 | 0 | -8
CCOc1ccc2c(c1)nc(SCC(=O)c1cccs1)n2C | 97* | 3 | -8 | 8 | 8 | -10
CCOc1ccc(N)c(SSc2cc(OCC)ccc2N)c1 | 7 | -1 | 4 | -21 | 43* | 2
CN1C(=O)c2ccc(C(=O)NC3CCCCC3)cc2C1=O | -9 | -1 | -6 | 5 | -7 | -20
CN1c2ccccc2C(O)=C(C(=O)Nc2ccccc2)S1(=O)=O | 2 | 18 | 2 | 3 | -1 | 8
COc1ccc(N2CCN(C(=O)c3cc4c(-c5ccc(Cl)cc5)nn(C)c4s3)CC2)cc1 | 37 | -6 | -1 | 5 | -7 | -2
Cc1[nH]c2ccccc2c1N=Nc1cccc(C(=O)O)c1 | 98* | 3 | 17 | -14 | -4 | 10
O=C(C1CCN(S(=O)(=O)c2ccccc2F)CC1)N1CCc2ccccc2C1 | -6 | 9 | -2 | 5 | 2 | -5
Cc1ccc(NC2CCCN(C(=O)c3cccs3)C2)cc1C (stereo not drawn) | 99* | 7 | 0 | 7 | 4 | 3
Cc1cccc(CCN(C(=O)c2csnn2)C(C(=O)NC2CCCC2)c2ccco2)c1 (stereo not drawn) | 3 | 4 | 3 | 5 | 0 | -21
COc1cc(/C=C(\C#N)C(=O)c2ccc(O)c(O)c2)cc(I)c1O | 99* | -9 | . | -17 | . | 6
O=C(O)CCN1C(=O)CC(N2C(=O)/C(=C/c3ccc(Cl)cc3)SC2=S)C1=O (stereo not drawn) | 98* | 5 | 15 | 14 | 18 | -14
Cc1cc2c(Nc3cccc(O)c3)ncnc2s1 | 99* | -6 | 22 | -10 | 5 | -4
